Published values of several laboratories.
Protocols differ between the studies behind these lines.
CDK7: Cyclin-dependent kinase 7 (CDK7, Homo sapiens, UniProt P50613)
CDK7 with cyclin H: Cyclin-dependent kinase 7, with cyclin H (CDK7, Homo sapiens, UniProt P50613)

For `O=C(NCc1ncc(C(F)(F)F)cc1Cl)c1ccc2c(c1)C1(CCS(=O)(=O)CC1)[C@@H](C1CC1)N2S(=O)(=O)c1ccc(F)cc1`, the remaining binding was 56% (CDK7; cell-free assay; competition with immobilised ligand; 1 µM).
For `Cc1sc(C(=O)NC2COC2)cc1-n1cc(NC(=O)Nc2c(F)cccc2Cl)cn1`, the remaining activity was 103% (CDK7 with cyclin H; enzyme activity; inhibitor; 10 µM).
`CNC(=O)Nc1ccc2c(c1)[C@@]1(CC2)OC(=O)N(CC(=O)N(Cc2ccc(F)cc2)[C@@H](C)C(F)(F)F)C1=O` gave a remaining binding of 76% (CDK7; cell-free assay; competition with immobilised ligand; 1 µM).
`Cc1ccc(Nc2nccc(N(C)c3ccc4c(C)n(C)nc4c3)n2)cc1S(N)(=O)=O` has an inhibition of 8% (CDK7 with cyclin H; enzyme activity; inhibitor; 0.3 µM).
`C=C(C)[C@@H]1CC[C@]2(C(=O)O)CC[C@]3(C)[C@H](CC[C@@H]4[C@@]5(C)CC[C@H](O)C(C)(C)[C@@H]5CC[C@]43C)[C@@H]12` has an inhibition of 35.2% (CDK7 with cyclin H; enzyme activity; inhibitor; ADP detection; 10 µM).
With `CN(C)C(=O)Cn1cc(-c2nc([C@@](C)(c3ccc(-c4cnc(N)nc4)cc3)C3CC3)no2)cn1` the remaining binding was 59% (CDK7; cell-free assay; competition with immobilised ligand; 1 µM).
With `Cc1ccc(C(=O)NCc2ccsc2)cc1C#Cc1cn(C(C)C)c2ncnc(N)c12` the activity vs control was 94% (CDK7; enzyme activity; inhibitor; 1 µM).
With `CS(=O)(=O)N1CCCC(NC(=O)[C@H](CCC2CCCCC2)NC(=O)c2ccc(CNc3ncnc4c3nnn4-c3ccccc3)cc2)C1` (some centres unmarked) the remaining binding was 100% (CDK7; cell-free assay; competition with immobilised ligand; 0.1 µM).
The remaining activity of `CC(C)(C)c1nc(-c2cccc(NS(=O)(=O)c3c(F)cccc3F)c2F)c(-c2ccnc(N)n2)s1` is reported as 109% (CDK7 with cyclin H; enzyme activity; inhibitor; radiometric; 1 µM).
`O=C1Nc2ccc(Cl)cc2C1=Cc1cc(Cl)c(O)c(Cl)c1` has a remaining signal of 96.7% (CDK7 with cyclin H; cell-free assay; 0.5 µM).
For `CCCCCC[C@@H](C)/C=C(C)/C=C/C(=O)N[C@H]1CC2(O[C@H]1O)[C@@H]1O[C@@H]1C(=O)[C@@H]1O[C@@H]12` (some centres unmarked), the inhibition was -18.5% (CDK7 with cyclin H; enzyme activity; inhibitor; ADP detection; 10 µM).
`Nc1ncnc2occ(-c3ccc(NC(=O)Nc4cc(C(F)(F)F)ccc4F)cc3)c12` gave a remaining signal of 0.9% (CDK7; cell-free assay; inhibitor; 20 µM).
`CC(C)c1ccc(NC(=O)c2cccs2)c(-c2nc3ccccc3[nH]c2=O)c1` gave an activity vs control of 85% (CDK7; enzyme activity; inhibitor; 1 µM).
With `O=C1C[C@@H](c2ccc(O)cc2)Oc2cc(O)cc(O)c21` the inhibition was 3.7% (CDK7 with cyclin H; enzyme activity; inhibitor; ADP detection; 10 µM).
`CC(C)(O)[C@H]1CC[C@H](Nc2ccc3ncc(-c4cccc(C(F)(F)F)c4)n3n2)CC1` has a remaining activity of 96.6% (CDK7 with cyclin H; enzyme activity; inhibitor; 1 µM).
With `COc1c(-c2ccccc2)oc2c(ccc3occc32)c1=O` the inhibition was -0.1% (CDK7 with cyclin H; enzyme activity; inhibitor; ADP detection; 10 µM).
`C[C@H](c1ccc(F)cc1)N(Cc1cccc(C(=O)O)c1)C(=O)c1cnc2ccccc2c1` has a remaining binding of 100% (CDK7; cell-free assay; competition with immobilised ligand; 1 µM).
`O=C1C[C@@H](c2ccc(O)c(O[C@@H]3O[C@H](CO)[C@@H](O)[C@H](O)[C@H]3O)c2)Oc2cc(O[C@@H]3O[C@H](CO)[C@@H](O)[C@H](O)[C@H]3O)ccc21` has an inhibition of 36.6% (CDK7 with cyclin H; enzyme activity; inhibitor; ADP detection; 10 µM).
For `CNC(=O)c1cc(Oc2ccc(NC(=O)Nc3ccc(Cl)c(C(F)(F)F)c3)cc2)ccn1`, the inhibition was -3% (CDK7 with cyclin H; enzyme activity; inhibitor; 0.3 µM).
`COc1c2c(cc3oc(-c4ccccc4)cc(=O)c13)OCO2` gave an inhibition of 94.4% (CDK7 with cyclin H; enzyme activity; inhibitor; ADP detection; 10 µM).
For `CO[C@@H](C)c1c(Nc2ccc([C@H](N(C)C(=O)C3CCS(=O)(=O)CC3)C(F)(F)F)cc2)cnc2cc(Cl)nn12`, the remaining binding was 100% (CDK7; cell-free assay; competition with immobilised ligand; 1 µM).
`COc1cc2ncnc(Nc3ccc(F)c(Cl)c3)c2cc1OCCCN1CCOCC1` has a remaining signal of 105% (CDK7 with cyclin H; cell-free assay; 0.5 µM).
The remaining binding of `C[C@H](c1ccnc(Nc2nc3ccc(-c4cc(N(C)C)ncn4)cc3[nH]2)c1)N1CCN(C(=O)CC(F)(F)F)CC1` is reported as 93% (CDK7; cell-free assay; competition with immobilised ligand; 0.1 µM).
For `O=C(Nc1cnn(-c2csc(C(=O)NC3COC3)c2)c1)Nc1c(F)cccc1Cl`, the remaining activity was 95.8% (CDK7 with cyclin H; enzyme activity; inhibitor; 5 µM).
`CC(=O)Nc1c(C(C)=O)c(=O)n(C)c2nc(-c3ccc(Cl)cc3Cl)c(-c3ccc(Cl)cc3)cc12` gave a remaining binding of 100% (CDK7; cell-free assay; competition with immobilised ligand; 1 µM).
With `CC[C@]12CCCN3CCc4c(n(c5ccccc45)[C@@](O)(C(=O)OC)C1)[C@@H]32` the inhibition was -20.8% (CDK7 with cyclin H; enzyme activity; inhibitor; ADP detection; 10 µM).
`COc1cc(Nc2c(C#N)cnc3cc(OCCCN4CCN(C)CC4)c(OC)cc23)c(Cl)cc1Cl` gave a remaining signal of 113% (CDK7 with cyclin H; cell-free assay; 0.5 µM).
With `O=c1cc(-c2ccccc2)oc2ccccc12` the inhibition was 41.7% (CDK7 with cyclin H; enzyme activity; inhibitor; ADP detection; 10 µM).
`Cc1ccc(C(=O)Nc2ccc(CN3CCN(C)CC3)c(C(F)(F)F)c2)cc1C#Cc1cnc2cccnn12` has a remaining activity of 47% (CDK7; enzyme activity; inhibitor; 23.5 nM).
